Reference: publication PMC4607565 (Bioorganic & medicinal chemistry letters, 2015)
Changes are numbered by the printed parent chain. pKd: −log10 of the molar value. Entries after “also recorded” stand apart in the source; their conditions may differ. Read-outs that look alike come from different tables or passages of the source. Each block holds one molecule with its values, some of them ahead of it.

How the values were obtained:
TG2 [1] = biological target: T1, TG2 (Homo sapiens, UniProt P21980); test: native PAGE analysis of open versus closed states
T1 sequence (P21980 1-687): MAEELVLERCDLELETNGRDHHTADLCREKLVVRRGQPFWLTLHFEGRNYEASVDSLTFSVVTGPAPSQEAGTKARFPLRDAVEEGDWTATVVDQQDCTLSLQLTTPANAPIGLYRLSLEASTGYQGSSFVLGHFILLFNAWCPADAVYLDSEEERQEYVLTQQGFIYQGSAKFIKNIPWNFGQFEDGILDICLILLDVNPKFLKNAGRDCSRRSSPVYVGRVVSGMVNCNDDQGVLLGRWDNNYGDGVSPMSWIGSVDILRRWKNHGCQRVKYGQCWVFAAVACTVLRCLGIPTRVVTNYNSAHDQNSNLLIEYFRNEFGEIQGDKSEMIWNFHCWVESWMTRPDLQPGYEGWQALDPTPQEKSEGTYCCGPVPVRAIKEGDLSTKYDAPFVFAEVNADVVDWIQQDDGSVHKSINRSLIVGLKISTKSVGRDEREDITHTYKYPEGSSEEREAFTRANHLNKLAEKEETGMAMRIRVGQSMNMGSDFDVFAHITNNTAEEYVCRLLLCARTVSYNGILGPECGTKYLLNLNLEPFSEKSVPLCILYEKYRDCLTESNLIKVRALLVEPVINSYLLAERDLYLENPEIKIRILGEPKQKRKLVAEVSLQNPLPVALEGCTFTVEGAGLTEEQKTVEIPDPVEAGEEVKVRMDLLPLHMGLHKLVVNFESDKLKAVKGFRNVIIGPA

[2] = biological target: T2, TG2 S2A mutant (E396Q/N398S/D400N) (Homo sapiens, UniProt P21980, D400N/E396Q/N398S); test: deamidation activity of S2A mutant; type: biochemical; details: [TG2] = 2.5 μM; [Ca2+] = 5 mM
T2 sequence (P21980 1-687 E396Q/N398S/D400N): T1 sequence (P21980 1-687) with E396Q, N398S, D400N

TG2 [3] = biological target: T1, TG2; test: microtiter plate transamidation assay; type: biochemical
In short: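 In a microtiter plate format, TG2 incorporated 5-BP into immobilized N,N-dimethylcasein. The incorporated biotin was quantified with streptavidin. Ca2+ was held at the sub-saturating level of 0.6 mM, and the test compound was assayed with or without the stable GTP analog GMP-PNP.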

human TG2 (V224 variant) = biological target: T3, human TG2 (V224 variant) (Homo sapiens, UniProt P21980); test: coupled GDH assay of TG2 deamidation of Cbz-Gln-Gly; type: biochemical; details: for mode of inhibition / activation: V224 TG2
T3 sequence (P21980 1-687): T1 sequence (P21980 1-687)

[4] = biological target: T4, truncated form of human TG2 (1-466) (Homo sapiens, UniProt P21980); test: deamidation activity of truncated TG2; type: biochemical; details: [TG2] = 0.5 μM; [Ca2+] = 5 mM
T4 sequence (P21980 1-466): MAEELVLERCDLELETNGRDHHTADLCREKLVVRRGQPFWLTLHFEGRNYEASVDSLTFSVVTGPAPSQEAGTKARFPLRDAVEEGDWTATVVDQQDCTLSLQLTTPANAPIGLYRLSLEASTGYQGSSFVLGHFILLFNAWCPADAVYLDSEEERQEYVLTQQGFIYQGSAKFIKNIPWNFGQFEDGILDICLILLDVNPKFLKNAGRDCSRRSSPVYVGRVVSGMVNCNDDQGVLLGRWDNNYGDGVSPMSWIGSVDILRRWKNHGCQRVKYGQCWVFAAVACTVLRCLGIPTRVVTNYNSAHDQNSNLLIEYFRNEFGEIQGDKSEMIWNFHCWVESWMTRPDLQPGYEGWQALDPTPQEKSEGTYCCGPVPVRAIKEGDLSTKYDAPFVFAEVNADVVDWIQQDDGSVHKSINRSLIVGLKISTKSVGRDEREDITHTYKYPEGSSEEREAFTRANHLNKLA
In short: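 The truncated TG2 (residues 1-466) lacks both C-terminal beta-barrel domains and was expressed and purified. It was tested against wild-type TG2 in the deamidation assay at 0.5 μM enzyme and 5 mM Ca2+. Activity was normalized to each protein's own maximum, since kcat and KM differ between the two proteins.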

[5] = biological target: T5, R580A mutant of human TG2 (Homo sapiens, UniProt P21980, R580A); test: deamidation activity of R580A mutant; type: biochemical; details: [TG2] = 0.5 μM, [Ca2+] = 3 mM
T5 sequence (P21980 1-687 R580A): T1 sequence (P21980 1-687) with R580A
In short: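 Deamidation by wild-type and R580A TG2 was measured side by side with test compound and the GTP analog GMP-PNP, at 0.5 μM enzyme and 3 mM Ca2+.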

[6] = biological target: T6, TG2 S2B mutant (E447Q/E451Q/E452Q/E454Q) (Homo sapiens, UniProt P21980, E447Q/E451Q/E452Q/E454Q); test: deamidation activity of S2B mutant; type: biochemical; details: [TG2] = 2.5 μM; [Ca2+] = 5 mM
T6 sequence (P21980 1-687 E447Q/E451Q/E452Q/E454Q): T1 sequence (P21980 1-687) with E447Q, E451Q, E452Q, E454Q

[7] = system: extracellular TG2 in WI-38 fibroblasts; test: 5-BP incorporation into extracellular matrix proteins of WI-38 fibroblasts; type: cell-based
In short: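 WI-38 fibroblasts were grown to confluence, then pre-incubated with vehicle (1% DMSO) or test compound for 30 min. Cells were then given 200 μM 5-(biotinamido)pentylamine for 3 h, fixed and stained. Transamidation was scored as 5-BP incorporated into extracellular matrix proteins, imaged at 5 fields sampled across each well.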

TG2 [8] = details: cited from earlier work
[9] = biological target: T5, R580A mutant of human TG2; details: cited from earlier work
TG2 [10] = biological target: T1, TG2; details: active site-directed irreversible inhibitor; cited from earlier work

influence on relative distribution of open versus closed states of TG2 (TG2 [1]): did not have a measurable influence
inhibitory effect on S2A mutant compared with wild-type [2]: comparable inhibitory effect
effect on transamidating activity of TG2 (TG2 [3]; 0.6 mM Ca2+ alone): agonism was not observed
effect on transamidation activity of TG2 (TG2 [3]; 0.6 mM Ca2+ and 100 μM GMP-PNP): markedly enhanced
mode of inhibition / activation (human TG2 (V224 variant); Lineweaver-Burk analysis): non-competitive inhibitor
extent of inhibition of wild-type TG2 (human TG2 (V224 variant); [TG2] = 0.5 μM, [Ca2+] = 5 mM): partial inhibitory character
extent of inhibition of TG2 (1-466) [4]: total antagonist
agonistic effect in the presence of GMP-PNP ([5]; R580A mutant): evident
inhibitory potency in R580A mutant versus wild-type [5]: unaltered
effect on activity of S2B mutant [6]: no effect
Molecule: COc1ccccc1C(=O)/C=C1/C(=O)Nc2cccc(Cl)c21 [CK-IV-55]
effect on TG2 catalytic activity at sub-saturating Ca2+ (human TG2 (V224 variant); sub-saturating Ca2+, 0.5-0.7 mM (legend of Figure 4A: 0.5-0.8 mM)): weak but reproducible agonism; also recorded: activated TG2
extracellular TG2 activity (5-BP incorporation) ([7]; 1 μM compound, 200 μM 5-BP, 3 h): activation of extracellular TG2
extracellular TG2 activity (5-BP incorporation) ([7]; 10 μM compound, 3 h): TG2 activity was suppressed compared to the 1 μM case

Molecule: O=C1Nc2cccc(Cl)c2/C1=C\C(=O)c1ccc(Cl)cc1 [CK-IV-67]
extracellular TG2 activity (5-BP incorporation) ([7]; concentrations not given (data not shown)): higher absolute concentrations of the latter inhibitor were required to see elevated 5-BP incorporation

Molecule: [Ca+2] [Ca^2+, reference compound]
pKd (TG2 [8]; read-out: Kd, high-affinity Ca2+ binding site, one site (S1)): ~6.00
pKd (TG2 [8]; read-out: Kd, lower-affinity Ca2+ binding sites, five sites): ~3.00
mode of inhibition / activation (human TG2 (V224 variant); Lineweaver-Burk analysis): competitive activator
Ka, activation of V224 TG2 (human TG2 (V224 variant); Lineweaver-Burk analysis, [TG2] = 0.5 μM): 0.6 ± 0.3 mM

mode of inhibition / activation (human TG2 (V224 variant); Lineweaver-Burk analysis): competitive inhibitor
Molecule: Nc1nc2c(ncn2[C@@H]2O[C@H](COP(=O)(O)OP(=O)(O)NP(=O)(O)O)[C@@H](O)[C@H]2O)c(=O)[nH]1 [GMP-PNP, reference compound]
inhibition of R580A mutant [9]: attenuated

Molecule: Ac-P(DON)LPF-NH2
effect on TG2 conformation (TG2 [10]): locks TG2 in the open state
